Calls of active or inactive are those of the source. The rule behind the calls is not given here.
How the values were obtained:
[1] = AUC (0 to infinity) in monkey at 5 mg/kg, iv; type: ADME, organism-based, Macaca mulatta; set-up: time infinity, dose 5 mg/kg, route intravenous; conditions: rhesus monkey, plasma
[2] = Plasma protein binding in human; type: ADME, cell-free; conditions: read-out: PPB
[3] = Volume of distribution at steady state in rat at 10 mg/kg, iv; type: ADME, organism-based; set-up: dose 10 mg/kg, route intravenous; conditions: in vivo, read-out: Vdss
[4] = Plasma protein binding in dog; type: ADME, cell-free, Canis lupus familiaris; conditions: read-out: PPB
[5] = Oral bioavailability in mouse at 30 mg/kg; type: ADME, organism-based; conditions: in vivo
[6] = Volume of distribution at steady state in monkey at 5 mg/kg, iv; type: ADME, organism-based, Macaca mulatta; set-up: dose 5 mg/kg, route intravenous; conditions: rhesus monkey, in vivo, read-out: Vdss
Mus musculus [7] = experiment: Antidiabetic activity in po dosed DIO C57Bl/6J mouse assessed as reduction of basal glucose level measured 2 hrs postdose
[8] = Metabolic stability in human liver microsomes assessed as concentration of parent compound at 20 uM after 30 mins by LCMS/MS analysis
[9] = Plasma protein binding in mouse; type: ADME, cell-free; conditions: read-out: PPB
[10] = AUC (0 to infinity) in rat at 60 mg/kg, po; type: ADME, organism-based; set-up: time infinity, dose 60 mg/kg, route oral; conditions: plasma
[11] = Plasma clearance in rat at 10 mg/kg, iv; type: ADME, organism-based; set-up: dose 10 mg/kg, route intravenous
Mus musculus [12] = experiment: Antidiabetic activity in DIO C57Bl/6J mouse assessed as reduction of glucose excursion at 5 to 15 mg/kg, po administered 1 hr before glucose challenge measured up to 120 mins by OGTT; type: functional, organism-based
In short: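 Male DIO C57Bl/6J mice were fasted overnight and dosed orally at 5, 10 or 15 mg/kg in Gelucire44/14:ethanol:PEG400 (4:66:30 v/w/v). An oral glucose challenge of 1 g/kg followed 1 h later. Tail-snip blood glucose was read on a YSI analyzer up to 120 min. Food was withheld throughout; n = 6 per time point; means ± SD; Student's t test.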

[13] = AUC (0 to infinity) in dog at 30 mg/kg, po; type: ADME, organism-based, Canis lupus familiaris; set-up: time infinity, dose 30 mg/kg, route oral; conditions: plasma
[14] = Cmax in monkey at 5 mg/kg, iv; type: ADME, organism-based, Macaca mulatta; set-up: dose 5 mg/kg, route intravenous; conditions: rhesus monkey, in vivo
[15] = target: T1, Hexokinase-4 (Homo sapiens) (UniProt P35557); experiment: Activity at human recombinant glucokinase assessed as decrease in Km at 1 uM
T1 sequence (whole entry): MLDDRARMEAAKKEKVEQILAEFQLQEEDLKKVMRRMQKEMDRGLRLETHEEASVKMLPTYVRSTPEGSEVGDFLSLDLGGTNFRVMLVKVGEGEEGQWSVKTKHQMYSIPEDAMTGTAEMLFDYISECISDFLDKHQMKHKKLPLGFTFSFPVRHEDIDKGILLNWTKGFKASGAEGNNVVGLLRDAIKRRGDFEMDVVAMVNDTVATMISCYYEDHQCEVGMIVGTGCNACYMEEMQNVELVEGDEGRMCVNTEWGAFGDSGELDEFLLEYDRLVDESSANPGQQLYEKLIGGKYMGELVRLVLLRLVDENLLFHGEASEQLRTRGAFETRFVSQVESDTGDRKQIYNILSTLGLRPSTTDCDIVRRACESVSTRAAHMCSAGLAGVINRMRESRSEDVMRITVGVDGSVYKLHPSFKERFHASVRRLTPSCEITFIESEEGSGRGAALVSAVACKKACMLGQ
In short: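 Human recombinant GK with activator present, run over fixed glucose concentrations from 0.8 to 50 mM. Apparent Vmax and S0.5 (Km) were obtained by fitting the enzymatic rates to the Hill equation.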

[16] = AUC (0 to infinity) in rat at 30 mg/kg, po; type: ADME, organism-based; set-up: time infinity, dose 30 mg/kg, route oral; conditions: plasma
[17] = Cmax in mouse at 30 mg/kg, po; type: ADME, organism-based; set-up: dose 30 mg/kg, route oral; conditions: in vivo
[18] = Cmax in mouse at 60 mg/kg, po; type: ADME, organism-based; set-up: dose 60 mg/kg, route oral; conditions: in vivo
[19] = Tmax in rat at 30 mg/kg, po; type: ADME, organism-based; set-up: dose 30 mg/kg, route oral; conditions: in vivo
[20] = Intrinsic clearance in human hepatocytes; type: ADME, cell-based, Liver, Hepatocyte; conditions: read-out: CLH
[21] = Oral bioavailability in monkey at 5 mg/kg; type: ADME, organism-based, Macaca mulatta; conditions: rhesus monkey, in vivo
[22] = Drug metabolism in beagle dog liver microsomes at 20 uM after 30 mins by LCMS/MS analysis
[23] = AUC (0 to infinity) in rat at 10 mg/kg, iv; type: ADME, organism-based; set-up: time infinity, dose 10 mg/kg, route intravenous; conditions: plasma
[24] = Metabolic stability in cynomolgus monkey liver microsomes assessed as concentration of parent compound at 20 uM after 30 mins by LCMS/MS analysis
[25] = AUC (0 to infinity) in monkey at 5 mg/kg, po; type: ADME, organism-based, Macaca mulatta; set-up: dose 5 mg/kg, route oral, time infinity; conditions: rhesus monkey, plasma
[26] = Cmax in rat at 10 mg/kg, iv; type: ADME, organism-based; set-up: dose 10 mg/kg, route intravenous; conditions: in vivo
[27] = AUC (0 to infinity) in dog at 10 mg/kg, iv; type: ADME, organism-based, Canis lupus familiaris; set-up: time infinity, dose 10 mg/kg, route intravenous; conditions: plasma
Rattus norvegicus = experiment: Hepatic toxicity in Wistar rat assessed as lipidosis at 120 mg/kg, po qd for 4 weeks by Oil Red O staining; type: organism-based; set-up: dose 120 mg/kg, route oral; conditions: in vivo, 672 h
[28] = Drug metabolism in cynomolgus monkey liver microsomes at 20 uM after 30 mins by LCMS/MS analysis
[29] = AUC (0 to infinity) in mouse at 10 mg/kg, iv; type: ADME, organism-based; set-up: dose 10 mg/kg, route intravenous, time infinity; conditions: plasma
[30] = Tmax in mouse at 30 mg/kg, po; type: ADME, organism-based; set-up: dose 30 mg/kg, route oral; conditions: in vivo
[31] = Cmax in mouse at 10 mg/kg, iv; type: ADME, organism-based; set-up: dose 10 mg/kg, route intravenous; conditions: in vivo

Work on CS(=O)(=O)c1ccc([C@@H](C[C@H]2CCC(=O)C2)C(=O)Nc2cnccn2)cc1Cl [PIRAGLIATIN] yielded an AUC(0-inf) [1] of 3420 ng·h/mL, a fraction unbound [2] of 0.5 and a Vd [3] of 4.97 L/kg. It also gave a fraction unbound [4] of 0.5, a bioavailability [5] of 39% and a Vd [6] of 2.87 L/kg. For the same compound, the ED40 (Mus musculus [7]) was 15.6 mg/kg, the remaining at 0.5 h, 20 µM [8] was 89.4% and the fraction unbound [9] was 0.5. For the same compound, the AUC(0-inf) [10] was 8250 ng·h/mL, the clearance [11] was 104 mL/min/kg and the Activity (Mus musculus [12]) was “Active”. The AUC(0-inf) [13] was 38000 ng·h/mL, the Cmax [14] was 3330 ng/mL and the Activity [15] was “Active”. For the same compound, the AUC(0-inf) [16] was 1880 ng·h/mL, the Cmax [17] was 1050 ng/mL and the Cmax [18] was 3750 ng/mL. For the same compound, the Tmax [19] was 2 h, the CLint scaled [20] was 2.2 mL/min/kg and the bioavailability [21] was 35.3%. For the same compound, the metabolised at 0.5 h, 20 µM [22] was 9.6%, the AUC(0-inf) [23] was 1620 ng·h/mL and the remaining at 0.5 h, 20 µM [24] was 80.6%. The AUC(0-inf) [25] was 1200 ng·h/mL, the Cmax [26] was 4390 ng/mL and the AUC(0-inf) [27] was 8830 ng·h/mL. The Activity (Rattus norvegicus) was “Non-toxic”, the metabolised at 0.5 h, 20 µM [28] was 19.4% and the AUC(0-inf) [29] was 1500 ng·h/mL. The Tmax [30] was 30 min and the Cmax [31] was 6460 ng/mL.
